EBV gp42 inh = EBV gp42 inhibition. Fluorescence polarization binding assay, mP read-out. hit rate 0.42% among 220,000. Q1HVG2. inhibition, % (tested at 21.74 µM). AID 1085; in the data active means inhibition above about 50%
Target sequence (Q1HVG2 whole entry, looked up): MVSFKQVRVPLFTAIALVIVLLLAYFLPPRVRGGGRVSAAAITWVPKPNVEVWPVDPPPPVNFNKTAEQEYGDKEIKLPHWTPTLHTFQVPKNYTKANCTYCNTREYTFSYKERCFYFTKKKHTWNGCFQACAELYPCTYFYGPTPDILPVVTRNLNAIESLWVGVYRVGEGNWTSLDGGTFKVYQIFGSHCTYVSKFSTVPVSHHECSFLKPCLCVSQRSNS
LANA DNA inh = blocks KSHV LANA C-terminal domain binding to DNA; MBP-C-LANA/FAM-LBS DNA binding, fluorescence polarization; inhibition, % at 9 µM; hit rate 0.078% among 340,000;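 active means highest replicate inhibition at or above 60% at 9 µM, even if other replicates fall short; inactive means all replicates below 60% inhibition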
T cell modulator = T cell immune modulators affecting CD8 T cell-vesicle binding | 2C CD8+ T cell-vesicle binding, flow cytometry; active compounds read low | response (vesicle binding), % at 7 µM | hit rate 0.068% among 330,000;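 active means response, share of CD8 T cells binding vesicles, and their 90th percentile fluorescence all below set limits, cut at about 80% in these data, passing the limit was not always enough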;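 further: values below 100% mean blocked vesicle binding to the CD8+ T cells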
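Material: 2C TCR transgenic mouse naive CD8+ T cells, MACS-purified. Also added: QL9-charged Drosophila Ld/ICAM-1/B7-1 vesicles. Timing: binding 1.5 h at 37 °C. Measured by: high-throughput flow cytometry with anti-B7-1 and anti-CD8 staining. Read-out: percent CD8+ FL2 mean versus row control. Controls: Unloaded micro-vesicles (low), QL9 vesicles with 0.7% DMSO (high).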
MEX-5 binding = C. elegans MEX-5 TCR-2 RNA binding activity | Q9XUB2 | MEX-5/FITC-TCR2 RNA binding, fluorescence polarization; active compounds read low | activity score (negative = inhibition of binding), % at 10 µM | hit rate 0.38% among 300,000;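 active means inhibition past about -25% in most replicates, and total fluorescence under double the plate's negative control median, limit read from the data; inconclusive means replicates evenly split on the limit, or fluorescence at least double controls; inactive means too little inhibition in most replicates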
Target sequence (Q9XUB2 whole entry, looked up): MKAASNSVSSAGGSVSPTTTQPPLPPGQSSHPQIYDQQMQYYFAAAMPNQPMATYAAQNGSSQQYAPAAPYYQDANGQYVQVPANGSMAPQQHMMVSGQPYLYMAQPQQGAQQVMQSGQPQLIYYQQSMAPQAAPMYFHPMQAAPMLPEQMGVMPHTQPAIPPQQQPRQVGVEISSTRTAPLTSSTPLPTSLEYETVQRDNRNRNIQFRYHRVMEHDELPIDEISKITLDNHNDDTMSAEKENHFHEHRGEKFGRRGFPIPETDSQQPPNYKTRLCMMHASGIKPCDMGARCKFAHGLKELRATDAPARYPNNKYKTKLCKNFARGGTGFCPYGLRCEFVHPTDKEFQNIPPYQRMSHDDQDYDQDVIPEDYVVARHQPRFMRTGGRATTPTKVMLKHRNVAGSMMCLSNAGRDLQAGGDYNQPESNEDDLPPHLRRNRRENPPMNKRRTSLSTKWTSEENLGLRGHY
GRK2 inh = human GRK2 inhibition via aptamer displacement; P25098; bead flow cytometry, FAM-aptamer displacement from GRK2; inhibition of aptamer binding, % at 10 µM; hit rate 0.59% among 330,000; AID 488847;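 active means inhibition of aptamer binding above 40%, roughly 3 SD of noise, on plates passing a quality check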;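 further: median bead fluorescence of bound FAM aptamer so fluorescent compounds give negative values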
Keap1-Nrf2 PPI = disrupts human Keap1 binding to Nrf2 peptide | inhibition, % at 9.4 µM | Q14145 | hit rate 0.15% among 340,000 | Keap1 Kelch-Nrf2 peptide fluorescence polarization, 1536-well; in the data active means inhibition above about 12%; inconclusive means no clear call, values can overlap the other calls; inactive means below about 7.3%;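 further: human Keap1 Kelch domain with fluorescein labeled Nrf2 9mer peptide probe; higher means more block of Keap1 binding to Nrf2 peptide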
GRK2 inh confirm = confirmation of human GRK2 inhibitors displacing RNA aptamer. shares compounds with GRK2 inh. bead-bound GRK2, FAM-aptamer displacement, flow cytometry. aptamer displacement, % at 10 µM. hit rate 4% among 2,000. AID 504451;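 active means aptamer displacement above 40%, near three times the noise of non-fluorescent compounds, on plates passing quality checks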;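 further: negative values mostly reflect intrinsic compound fluorescence rather than true enhancement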
Aptamer quench 1 = fluorescent aptamer quenching in GRK2 counter-screen dose response; Fluorescent RNA aptamer beads, flow cytometry; active compounds read high; AID 504521; 110 tested, under 10 active; fluorescence change (kMESF span), kMESF (no concentration beside the values); shares compounds with GRK2 inh;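 active means compounds whose bead fluorescence drops by more than 37 kMESF across the dose range, marking them as dye quenchers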
FAM quench CP1 = counter-screen for GRK2 aptamer inhibitors: fluorescent aptamer quenchers | 2,000 tested, under 10 active | shares compounds with GRK2 inh | fluorescence response (% of DMSO), % at 10 µM | Carboxyfluorescein RNA aptamer on beads, flow cytometry quenching; active compounds read low | AID 504580;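 active means compounds that quench the bead-bound fluorescent RNA probe, cutting fluorescence to under half of the solvent control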;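 further: counterscreen run without GRK2 so only probe quenching by compound is measured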
GRK2 confirm 2 = human GRK2 inhibition confirmation, cherry pick 2; shares compounds with GRK2 inh; 360 tested, under 10 active; bead-bound GRK2, FAM-aptamer displacement, flow cytometry; inhibition of aptamer binding, % at 10 µM;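 active means inhibition of aptamer binding above 40%, about triple the noise seen with nonglowing compounds, on plates passing quality control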;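 further: negative values mostly come from compounds that fluoresce themselves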
FAM quench CP2 = aptamer fluorescence quenching in GRK2 counter-screen | 360 tested, under 10 active | shares compounds with GRK2 inh | fluorescence response vs DMSO, % at 10 µM | carboxyfluorescein RNA aptamer beads, flow cytometry quenching; active compounds read low;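 active means response vs DMSO under 50%, meaning signal dropped by over half, treated as fluorescence quencher; inconclusive means no clear call, values can overlap the other calls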;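 further: labelled aptamer on streptavidin beads without GRK2 as a quench counter-screen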
Each line names hits and unclear results; the compound was inactive in the other large screens (follow-up assays come after a bar, where shown). The list is not random: actives were taken first. Their share in the collection is about 1.3%.

Cc1ccc([N+](=O)[O-])cc1S(=O)(=O)NCC1COc2ccccc2O1 (stereo unspecified)	GRK2 inh 54.0 (no result: EBV gp42 inh) | GRK2 inh confirm inactive | FAM quench CP1 inactive
COc1ccc(NC(=O)C(=O)N2N=C3CCCCC3C2(O)C(F)(F)F)cc1 (stereo unspecified)	GRK2 inh 41.0 | GRK2 confirm 2 inactive | FAM quench CP2 inactive
Cc1cccc(C(=O)NC(=S)Nc2ccc(S(=O)(=O)N3CCN(C)CC3)cc2)c1	none
CCC1CCCCN1C(=O)CNCC1CCCO1 (stereo unspecified)	none (no result: MEX-5 binding)
O=C(O)c1ccc2c(c1)[C@@H]1C=CC[C@@H]1[C@H](c1ccccn1)N2	LANA DNA inh 98, MEX-5 binding -100, GRK2 inh 42 (no result: EBV gp42 inh) | GRK2 inh confirm inactive | FAM quench CP1 inactive
O=C(NC1CCCCC1)N1CCN(CCc2ccccc2)CC1	GRK2 inh 70.0 | GRK2 inh confirm inactive | FAM quench CP1 inactive
Cc1cccc(-n2c(N)c(-c3nc4ccccc4n3C)c3nc4ccccc4nc32)c1	GRK2 inh 97.0 | GRK2 confirm 2 inactive | FAM quench CP2 inactive
CC1(C)CC(NC(=S)NC2CC2)CC(C)(C)N1	GRK2 inh 69.0 | GRK2 inh confirm inactive | FAM quench CP1 inactive
COC(=O)c1ccccc1NC(=O)CC(=O)Nc1ccccc1C(=O)OC	none (no result: EBV gp42 inh)
O=C(COC(=O)CNC(=O)c1ccc([N+](=O)[O-])o1)Nc1ncc(Cl)cc1Cl	GRK2 inh 55 (no result: EBV gp42 inh, MEX-5 binding) | GRK2 inh confirm inactive | FAM quench CP1 inactive
Cc1nc(S/C(=C/c2ccc(-c3ccc(Cl)cc3)o2)C(=O)O)n[nH]1	none
Cc1ccccc1CNC(=O)/C=C\C(=O)O	none
COc1ccc(CN(C)C(C)C(=O)Nc2ccc(S(=O)(=O)N3CCOCC3)cc2)c(OC)c1 (stereo unspecified)	none
CC1CCCCN1C(=O)Cn1cc(C(=O)c2ccco2)c2ccccc21 (stereo unspecified)	GRK2 inh 97.0 | GRK2 inh confirm inactive | FAM quench CP1 inactive
COC(=O)c1cc2c(C)cc3ccc(C)cn3c-2c1C(=O)OC	EBV gp42 inh 87.9
CCOc1ccc(-n2nc(C(=O)NC3CCCCC3)c3ccccc3c2=O)cc1	GRK2 inh 81 (no result: EBV gp42 inh) | GRK2 inh confirm inactive | FAM quench CP1 inactive
COc1cc2c(cc1O)CC[n+]1cc3c(OC)c(OC)ccc3cc1-2	none
CCCCN1CC(COCc2ccccc2)Oc2cccc(Oc3cc(C)c(C)c(C)c3)c2S1(=O)=O (stereo unspecified)	none (no result: EBV gp42 inh, T cell modulator, MEX-5 binding, GRK2 inh)
COC(=O)C1CCCN1C(=O)c1cccs1 (stereo unspecified)	none
COc1ccc(-n2c(=O)/c(=C\c3cccs3)s/c2=C(/C#N)C(=O)NCCN2CCOCC2)cc1	none
COc1cc(OC)c(C2=NOC(C(=O)O)C2)cc1Cl (stereo unspecified)	none | GRK2 confirm 2 inactive | FAM quench CP2 inactive
CCOC(=O)CC(NS(=O)(=O)c1ccc2[nH]cc(C(=O)O)c(=O)c2c1)c1ccc(OCC)c(OC)c1 (stereo unspecified)	GRK2 inh 89.0 (no result: EBV gp42 inh) | GRK2 inh confirm 70.2 | Aptamer quench 1 inactive | FAM quench CP1 inactive
O=C(c1ccco1)N1CCN(c2ccc(Cl)c(Cl)c2)CC1	none (no result: EBV gp42 inh)
O=C(NN1CCOCC1)c1cc(-c2ccccc2)nc2ccccc12	GRK2 inh 71.0 | GRK2 inh confirm inactive | FAM quench CP1 inactive
COc1ccc2nc(SCC(=O)Nc3ccc4c(c3)OCCO4)[nH]c2c1	GRK2 inh 75.0 (no result: T cell modulator) | GRK2 inh confirm 98.6 | Aptamer quench 1 inactive | FAM quench CP1 inactive
Cc1ccc(CN2CCN(CC(C)C)C(CCO)C2)s1 (stereo unspecified)	GRK2 inh 97.0 | GRK2 inh confirm inactive | FAM quench CP1 inactive
CC/C(=C/c1sc2ccc(C)cc2[n+]1CCCS(=O)(=O)[O-])SC	none (no result: LANA DNA inh, Keap1-Nrf2 PPI)
CCOc1ccc(NC(=O)CN(C)C(=O)c2ccc(COc3ccccc3)cc2)cc1OCC	none (no result: EBV gp42 inh, MEX-5 binding) | GRK2 inh confirm inactive | FAM quench CP1 inactive
CCC(C)NC(=O)NC(=O)CSc1nnc(-c2ccccc2F)n1C1CC1 (stereo unspecified)	GRK2 inh 49.0 (no result: EBV gp42 inh) | GRK2 inh confirm inactive | FAM quench CP1 inactive
COc1ccc(NC(=O)CN(C)C(=O)c2cc(-c3ccco3)nc3ccccc23)cc1	GRK2 inh 76.0 (no result: EBV gp42 inh)
CCn1c(=O)c(-c2cc(=O)[nH][nH]2)c(O)c2ccccc21	none
COc1ccc(N2Cc3cccc(C(=O)O)c3C2=O)cc1	GRK2 inh 61.0 | GRK2 inh confirm inactive | FAM quench CP1 inactive
CCC(C)NC(=O)CNC(=O)c1nn(-c2ccc(OC)c(Cl)c2)c(=O)c2ccccc12 (stereo unspecified)	none (no result: EBV gp42 inh) | GRK2 inh confirm inactive | FAM quench CP1 inactive
CCN1CCN(CCNC(=O)c2ccc(CS(=O)(=O)c3ccccc3C)o2)CC1	none
COc1cccc(C(=O)OCC(=O)c2c[nH]c3ccccc23)c1OC	GRK2 inh 43.0 (no result: EBV gp42 inh, MEX-5 binding) | GRK2 inh confirm inactive | FAM quench CP1 inactive
Cc1nc2c(sc(=S)n2Cc2ccco2)c(=O)n1CC(=O)Nc1ccccc1Cl	GRK2 inh 84.0 (no result: EBV gp42 inh) | GRK2 inh confirm inactive | FAM quench CP1 inactive
Cc1oc(-c2ccc(Cl)cc2)nc1CN1CCCC(C(=O)NCc2cccnc2)C1 (stereo unspecified)	none | GRK2 inh confirm inactive | Aptamer quench 1 inactive | FAM quench CP1 inactive
Cc1c(N2C(=O)c3cccc4cccc(c34)C2=O)c(=O)n(-c2ccccc2)n1C	none
O=C1Nc2c(Cl)cc(Cl)cc2C1=O	none (no result: EBV gp42 inh, T cell modulator, MEX-5 binding, GRK2 inh)
COc1ccc(C(=O)OCC(=O)c2c[nH]c3ccccc23)c(OC)c1	none (no result: EBV gp42 inh, MEX-5 binding)
CC(C)(C)C(=O)NCc1ccc(C(=O)CN2C(=O)NC3(CCCC3)C2=O)s1	none (no result: EBV gp42 inh, T cell modulator, MEX-5 binding, GRK2 inh)
COc1ccc(C(CC(=O)N2CCOCC2)c2c(OC)cc(OC)c3c(-c4ccccc4)cc(=O)oc23)cc1 (stereo unspecified)	GRK2 inh 48.0 | GRK2 inh confirm inactive | FAM quench CP1 inactive
CCOC(=O)C1Oc2ccccc2C(c2ccc(OC)cc2)=C1C(=O)OC (stereo unspecified)	none (no result: EBV gp42 inh, T cell modulator, MEX-5 binding)
C=CCNC(=O)C1CC(=O)N(c2ccc(OCC(=O)Nc3ccc(C)cc3)cc2)C1 (stereo unspecified)	none
C[C@]12C=CC(=O)C=C1CC[C@@H]1[C@@H]2C(=O)C[C@@]2(C)[C@H]1CC[C@]2(O)C(=O)COC(=O)CCC(=O)O	GRK2 inh 78 (no result: EBV gp42 inh) | GRK2 inh confirm inactive | FAM quench CP1 inactive
COc1ccc(/C=C2\SC(=S)N(CCCC(=O)Nc3ccccn3)C2=O)cc1OC	EBV gp42 inh 76
